Measurements from different studies.
Each line is one published result; the experiments were not run side by side.
Effect on: metabolic stability
Host: rat

The half-life of `Cc1[nH]c(C)c(S(=O)(=O)Nc2ccc(S(=O)(=O)F)c(Cl)c2)c1C(=O)N1CCC(F)(F)C1` is reported as 11 min (liver microsomes).
`C[C@]12CC[C@H]3[C@@H](CCC4=CC(=O)CC[C@@]43C)[C@@H]1CC[C@@H]2O` gave a half-life of 1.55 min (liver microsomes).
`Cc1[nH]c(C)c(S(=O)(=O)Nc2ccc(S(F)(F)(F)(F)F)c(Cl)c2)c1C(=O)N1CCC(F)(F)C1` gave a half-life of 34 min (liver microsomes).
For `CC(C)CC(=O)OC[C@H]1O[C@@](C#N)(c2ccc3c(N)ncnn23)[C@H](O)[C@@H]1O`, the half-life was 0.422 min (plasma; 5 µM).
`Cc1ncc2n1-c1ccc(Cl)cc1C(c1ccccc1F)=NC2` has a half-life of 20.4 min (hepatocytes).
`CC(=O)c1c(C)c2cnc(Nc3ccc(C4CCN(CCS(C)(=O)=O)CC4)cn3)nc2n(C2CCCC2)c1=O` has a half-life of 65.4 min (liver microsomes).
`C[C@]12CC[C@H]3[C@@H](CCC4=CC(=O)CC[C@@]43C)[C@@H]1CC[C@@H]2O` gave a half-life of 5.45 min (liver microsomes; 1 µM; pH 7.4).
For `O=c1[nH]c2ccccc2n1C1CCN(CCCC(c2ccc(F)cc2)c2ccc(F)cc2)CC1`, the half-life was 80 min (liver microsomes; 100 ng/mL).
